Measurements taken from ChEMBL document CHEMBL3758146, “Synthesis and biological evaluation of quinazolin-4(3H)-one derivatives bearing dithiocarbamate side chain at C2-position as potential antitumor agents” (Eur J Med Chem, 2016).
Calls of active or inactive are those of the source. No cut-off for these calls is given here.

Tests used:
[1] = test system: HeLa; experiment: Antiproliferative activity against human HeLa cells after 72 hrs by MTS assay; type: functional, cell-based
Method in brief: (§1)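 MTS (CellTiter 96 AQueous One) read-out after 72 h exposure; compounds first screened at 50 µM, with ≥50% inhibition versus vehicle-treated cells counted as active. Actives were then tested at various concentrations to give IC50 (concentration causing 50% proliferation inhibition). Triplicate wells, three independent experiments, mean ± SD. 5-FU as positive control.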

[2] = Antiproliferative activity against human HCT116 cells after 72 hrs by MTS assay; type: functional, cell-based; conditions: HCT-116, 72 h; method in brief: as §1
[3] = test system: MCF7; experiment: Antiproliferative activity against human MCF7 cells after 72 hrs by MTS assay; type: functional, cell-based; conditions: MCF7, 72 h; method in brief: as §1
[4] = test system: A549; experiment: Antiproliferative activity against human A549 cells after 72 hrs by MTS assay; type: functional, cell-based; conditions: A549, 72 h; method in brief: as §1
[5] = test system: HT-29; experiment: Antiproliferative activity against human HT-29 cells after 72 hrs by MTS assay; type: functional, cell-based; conditions: HT-29, 72 h; method in brief: as §1
[6] = test system: HT-29; experiment: Cell cycle arrest in human HT-29 cells assessed as accumulation at G2/M phase at IC50 after 24 hrs by propidium iodide staining based FACS analysis (reference value: 16.7 +/- 1.55%); type: functional
[7] = test system: HT-29; experiment: Induction of spindle assembly checkpoint in human HT-29 cells assessed as mitotic index after 4 hrs by immunostaining assay (reference value: 3.13 +/- 1.01); type: functional
[8] = test system: HT-29; experiment: Induction of spindle assembly checkpoint in human HT-29 cells assessed as mitotic index after 8 hrs by immunostaining assay (reference value: 2.81 +/- 0.82); type: functional
[9] = test system: HT-29; experiment: Cell cycle arrest in human HT-29 cells assessed as accumulation at S phase at IC50 after 24 hrs by propidium iodide staining based FACS analysis (reference value: 33.05 +/- 2.22%); type: functional
[10] = test system: HT-29; experiment: Induction of spindle assembly checkpoint in human HT-29 cells assessed as mitotic index after 16 hrs by immunostaining assay (reference value: 2.87 +/- 0.82); type: functional
[11] = test system: HT-29; experiment: Cell cycle arrest in human HT-29 cells assessed as accumulation at G0/G1 phase at IC50 after 24 hrs by propidium iodide staining based FACS analysis (reference value: 50.25 +/- 1.19%); type: functional
[12] = test system: HT-29; experiment: Induction of spindle assembly checkpoint in human HT-29 cells assessed as mitotic index after 2 hrs by immunostaining assay (reference value: 2.47 +/- 0.71); type: functional
[13] = biological target: T1, Tubulin (Sus scrofa) (UniProt P02554+P02550); experiment: Induction of porcine neuronal tubulin polymerization at 15 uM after 60 mins by spectrometric analysis; type: protein assay
Method in brief: (§2)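 Cell-free tubulin polymerization run by a commercial kit protocol; assembly followed as rise in absorbance at 340 nm over 60 min at 37 °C, with Taxol as reference.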

[14] = test system: HT-29; experiment: Upregulation of phosphorylated BubR1 level in human HT-29 cells after 16 hrs by immuno-blot analysis; type: functional, cell-based
[15] = biological target: T1, Tubulin (Sus scrofa); experiment: Induction of porcine neuronal tubulin polymerization at 10 uM after 60 mins by spectrometric analysis; type: protein assay; method in brief: as §2
[16] = test system: HT-29; experiment: Induction of DNA damage in human HT-29 cells assessed as increase in gamma-H2AX protein level after 1 to 2 hrs by Western blot analysis; type: functional, cell-based
Method in brief: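 Total lysates of HT29 cells treated 1 or 2 h, with CPT (2 µM) and DMSO diluent as comparators, immunoblotted for γ-H2AX (15 kDa), with β-actin (42 kDa) as loading control probed on a separate section of the same membrane.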

[17] = test system: HT-29; experiment: Induction of DNA damage in human HT-29 cells assessed as gamma-H2AX foci formation after 1 to 2 hrs by DAPI staining based indirect immunofluorescence assay; type: functional, cell-based
Method in brief: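 HT29 cells treated 1 or 2 h alongside CPT (2 µM) and DMSO diluent, fixed, immunostained with mouse monoclonal anti-γ-H2AX (clone JBW301, 1:1500) and counterstained with DAPI for DNA; γ-H2AX foci scored by indirect immunofluorescence.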

[18] = test system: HT-29; experiment: Cell cycle arrest in human HT-29 cells assessed as accumulation at G2/M phase at 0.18 uM after 24 hrs by propidium iodide staining based FACS analysis (reference value: 16.7 +/- 1.55%); type: functional
[19] = test system: HT-29; experiment: Cell cycle arrest in human HT-29 cells assessed as accumulation at S phase at 0.18 uM after 24 hrs by propidium iodide staining based FACS analysis (reference value: 33.05 +/- 2.22%); type: functional
[20] = test system: HT-29; experiment: Cell cycle arrest in human HT-29 cells assessed as accumulation at G0/G1 phase at 0.18 uM after 24 hrs by propidium iodide staining based FACS analysis (reference value: 50.25 +/- 1.19%); type: functional
[21] = test system: HT-29; experiment: Induction of DNA damage in human HT-29 cells assessed as gamma-H2AX foci formation at 2 uM after 1 to 2 hrs by DAPI staining based indirect immunofluorescence assay; type: functional, cell-based
Method in brief: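 HT29 cells exposed 1 or 2 h, DMSO as diluent control. After fixation, cells immunostained with mouse monoclonal anti-γ-H2AX (clone JBW301, 1:1500) and DNA counterstained with DAPI. γ-H2AX foci scored by indirect immunofluorescence.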

[22] = test system: HT-29; experiment: Induction of DNA damage in human HT-29 cells assessed as increase in gamma-H2AX protein level at 2 uM after 1 to 2 hrs by Western blot analysis; type: functional, cell-based
Method in brief: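 HT29 cells treated 1 or 2 h, DMSO as diluent control. Total lysates immunoblotted for γ-H2AX (15 kDa), with β-actin (42 kDa) as loading reference; both probed on separate sections of one membrane.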

T1 sequence (P02550 whole entry, looked up): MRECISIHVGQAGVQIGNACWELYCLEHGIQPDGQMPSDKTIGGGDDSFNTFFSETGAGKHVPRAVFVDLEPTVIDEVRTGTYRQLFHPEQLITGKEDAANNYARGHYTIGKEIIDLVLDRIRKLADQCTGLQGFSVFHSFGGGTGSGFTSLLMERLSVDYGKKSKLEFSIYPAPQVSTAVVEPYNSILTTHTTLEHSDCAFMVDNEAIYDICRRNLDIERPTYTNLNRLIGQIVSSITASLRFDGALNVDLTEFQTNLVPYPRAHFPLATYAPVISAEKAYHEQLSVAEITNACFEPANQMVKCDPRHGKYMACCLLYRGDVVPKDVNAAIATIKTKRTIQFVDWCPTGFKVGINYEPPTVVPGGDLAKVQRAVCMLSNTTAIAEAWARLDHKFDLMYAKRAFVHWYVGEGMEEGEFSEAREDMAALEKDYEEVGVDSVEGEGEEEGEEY
T1 sequence (P02554 whole entry, looked up): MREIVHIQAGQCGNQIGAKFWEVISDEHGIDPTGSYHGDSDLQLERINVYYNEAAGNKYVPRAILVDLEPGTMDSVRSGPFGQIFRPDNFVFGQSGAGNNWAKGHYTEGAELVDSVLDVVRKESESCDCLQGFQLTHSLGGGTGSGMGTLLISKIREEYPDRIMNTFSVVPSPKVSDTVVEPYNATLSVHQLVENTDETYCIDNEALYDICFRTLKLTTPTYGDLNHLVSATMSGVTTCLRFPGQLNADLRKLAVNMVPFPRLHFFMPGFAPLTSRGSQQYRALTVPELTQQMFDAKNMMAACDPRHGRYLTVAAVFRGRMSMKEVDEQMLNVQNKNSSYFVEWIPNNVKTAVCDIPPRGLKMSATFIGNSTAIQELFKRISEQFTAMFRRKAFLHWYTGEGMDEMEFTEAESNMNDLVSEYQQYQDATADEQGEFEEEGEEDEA

SMILES	IC50 [1]	IC50 [2]	IC50 [3]	IC50 [4]	IC50 [5]	other results
O=c1[nH]c(CSC(=S)NCc2cccs2)nc2ccccc12	26.1 µM	16.1 µM	23.9 µM	25.7 µM	16.1 µM	–
O=c1[nH]cc(F)c(=O)[nH]1 [FLUOROURACIL]	–	–	–	–	–	Activity [6]: 3.48%; Activity_index [7]: 2.09; Activity_index [8]: 0.29; Activity [9]: 91.11%; Activity_index [10]: 0.23; Activity [11]: 5.42%; Activity_index [12]: 2.28
O=c1[nH]c(CSC(=S)NCc2ccc(Cl)cc2)nc2ccccc12	> 50 µM	> 50 µM	> 50 µM	> 50 µM	> 50 µM	–
Cc1ccc(CNC(=S)SCc2nc3ccccc3c(=O)[nH]2)cc1	20.7 µM	23.2 µM	21.4 µM	32.6 µM	16.3 µM	–
O=c1[nH]c(CSC(=S)NCc2ccc(Cl)cc2Cl)nc2ccccc12	29 µM	29.7 µM	> 50 µM	12.8 µM	11.4 µM	–
COc1ccc(CNC(=S)SCc2nc3ccccc3c(=O)[nH]2)cc1	12.2 µM	22.7 µM	10.9 µM	7.27 µM	5.53 µM	Activity [6]: 55.31%; Activity [13]: Active; Activity_index [7]: 7.75; Activity [14]: Active; Activity_index [8]: 10.15; Activity [9]: 28.25%; Activity_index [10]: 37.85; Activity [15]: inactive; Activity [16]: inactive; Activity [11]: 16.45%; Activity [17]: inactive; Activity_index [12]: 4.66
COc1cc(CNC(=S)SCc2nc3ccccc3c(=O)[nH]2)cc(OC)c1OC	22.9 µM	17.3 µM	8.97 µM	10.4 µM	7.16 µM	–
O=c1[nH]c(CSC(=S)NCc2ccc(F)cc2)nc2ccccc12	21.2 µM	20.1 µM	17.4 µM	10.7 µM	18.6 µM	–
COC(=O)Nc1nc2cc(C(=O)c3cccs3)ccc2[nH]1 [NOCODAZOLE]	–	–	–	–	–	Activity_index [7]: 11.4; Activity_index [8]: 25.61; Activity_index [10]: 64.81; Activity_index [12]: 5.22
O=c1[nH]c(CSC(=S)NCc2ccc(C(F)(F)F)nc2)nc2ccccc12	28.4 µM	16.7 µM	19.2 µM	12.9 µM	16.5 µM	–
COc1ccccc1CNC(=S)SCc1nc2ccccc2c(=O)[nH]1	16.5 µM	30.6 µM	14.8 µM	12 µM	12.3 µM	–
O=c1[nH]c(CSC(=S)NCc2ccc(Br)cc2)nc2ccccc12	22.9 µM	45.3 µM	39.2 µM	18.2 µM	32.3 µM	–
O=c1[nH]c(CSC(=S)NCc2ccccc2F)nc2ccccc12	13.2 µM	20.3 µM	20.5 µM	21.2 µM	16.4 µM	–
CC(=O)O[C@H]1C(=O)[C@@]2(C)[C@H]([C@H](OC(=O)c3ccccc3)[C@]3(O)C[C@H](OC(=O)[C@H](O)[C@@H](NC(=O)c4ccccc4)c4ccccc4)C(C)=C1C3(C)C)[C@]1(OC(C)=O)CO[C@@H]1C[C@@H]2O [PACLITAXEL]	–	–	–	–	–	Activity [18]: 80.71%; Activity [19]: 17.6%; Activity [14]: Active; Activity [20]: 1.7%
O=c1[nH]c(CSC(=S)NCc2ccco2)nc2ccccc12	31.2 µM	24.6 µM	> 50 µM	42.6 µM	33.7 µM	–
O=c1[nH]c(CSC(=S)NCc2ccccn2)nc2ccccc12	> 50 µM	> 50 µM	> 50 µM	> 50 µM	> 50 µM	–
O=c1[nH]c(CSC(=S)NCc2ccccc2)nc2ccccc12	10.7 µM	18.1 µM	31.3 µM	23.7 µM	14.5 µM	–
CC[C@@]1(O)C(=O)OCc2c1cc1n(c2=O)Cc2cc3ccccc3nc2-1 [CAMPTOTHECIN]	–	–	–	–	–	Activity_index [7]: 1.11; Activity_index [8]: 0.33; Activity [21]: Active; Activity [22]: Active; Activity_index [12]: 1.55
COc1ccc(CNC(=S)SCc2nc3ccccc3c(=O)[nH]2)c(OC)c1	16 µM	25.5 µM	13.5 µM	10.5 µM	10.1 µM	–
O=c1[nH]c(CSC(=S)NCc2cccnc2)nc2ccccc12	11 µM	11.2 µM	20.2 µM	14.8 µM	14.2 µM	–
O=c1[nH]c(CSC(=S)NCc2ccncc2)nc2ccccc12	12.5 µM	6.67 µM	16.1 µM	6.13 µM	16 µM	–
O=c1[nH]c(CSC(=S)NCc2ccc3c(c2)OCO3)nc2ccccc12	20.3 µM	34.2 µM	21.7 µM	44.6 µM	19.3 µM	–
O=c1[nH]c(CSC(=S)NCc2ccc([N+](=O)[O-])cc2)nc2ccccc12	28.4 µM	16.4 µM	19.3 µM	11.4 µM	17.2 µM	–
O=c1[nH]c(CSC(=S)NCc2ccc(F)cc2F)nc2ccccc12	20.1 µM	22.3 µM	20.4 µM	30.6 µM	15.7 µM	–
